Test results published in ChEMBL document CHEMBL1146639, “Synthesis and evaluation of nonpeptide substituted spirobenzazepines as potent vasopressin antagonists” (Bioorg Med Chem Lett, 2004).
Converted amounts (≈) assume the structure as drawn.

Key:
[1] = biological target: T1, Vasopressin V2 receptor (Homo sapiens, UniProt P30518); experiment: Evaluated for accumulation of cAMP in transfected HEK293 cells expressing human vasopressin V2 receptor; assay type: functional, cell-based
Outline: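 Functional V2 assay: cAMP accumulation measured in transfected HEK-293 cells expressing human V2 receptor; IC50 in nM.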

[2] = biological target: T1, Vasopressin V2 receptor; experiment: Binding affinity measured by inhibition of 3[H] AVP binding to cloned human vasopressin V2 receptor
Outline: (§1)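 Radioligand binding: inhibition of [3H]AVP binding to cloned human V1a or V2 receptors; IC50 in nM.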

[3] = biological target: T2, Vasopressin V1a receptor (Homo sapiens, UniProt P37288); experiment: Evaluated for intracellular calcium mobilization in HEK293 cells transfected to express human vasopressin V1a receptor; assay type: functional, cell-based
T2 sequence (P37288 whole entry): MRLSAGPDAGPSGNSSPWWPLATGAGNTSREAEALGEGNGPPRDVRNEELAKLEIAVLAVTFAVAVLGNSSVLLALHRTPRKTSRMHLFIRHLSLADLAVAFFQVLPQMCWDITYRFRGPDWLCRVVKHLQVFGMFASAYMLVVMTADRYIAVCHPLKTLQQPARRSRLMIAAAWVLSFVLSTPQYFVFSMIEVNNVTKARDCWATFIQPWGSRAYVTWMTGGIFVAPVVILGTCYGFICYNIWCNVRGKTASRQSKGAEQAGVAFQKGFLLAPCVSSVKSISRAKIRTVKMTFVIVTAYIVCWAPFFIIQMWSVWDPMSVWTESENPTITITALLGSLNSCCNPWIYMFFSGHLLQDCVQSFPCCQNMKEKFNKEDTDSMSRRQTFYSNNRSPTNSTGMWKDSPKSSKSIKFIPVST
Outline: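 Functional V1a assay: intracellular calcium mobilization measured in HEK-293 cells transfected to express human V1a receptor; IC50 in nM.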

[4] = biological target: T2, Vasopressin V1a receptor; experiment: Binding affinity measured by inhibition of 3[H] AVP binding to cloned human vasopressin V1a receptor; outline: as §1
[5] = Solubility measured at pH 7.4; assay type: physicochemical; conditions: buffer
[6] = Partition coefficient (logP); assay type: physicochemical; conditions: octanol/water
[7] = Solubility measured at pH 2; assay type: physicochemical; conditions: buffer
[8] = Half-life was evaluated in rats at an oral dose of 30 mg/kg; assay type: ADME, organism-based; parameters: dose 30 mg/kg, route oral; conditions: rat, in vivo
Outline: (§2)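 Rats given a single oral dose of 30 mg/kg. Cmax, Tmax, terminal half-life and absolute oral bioavailability determined.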

[9] = Bioavailability was evaluated in rats at an oral dose of 30 mg/kg; assay type: ADME, organism-based; conditions: rat, in vivo; outline: as §2
[10] = Apparent volume of distribution when 3 mg/Kg dose was administered intravenously; assay type: ADME, organism-based; conditions: rat, in vivo, iv, read-out: Volume distribution
Outline: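 Rats given a single intravenous dose of 3 mg/kg. Apparent volume of distribution reported in […].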

[11] = Maximum plasma concentration was evaluated in rats at an oral dose of 30 mg/kg; assay type: ADME, organism-based; parameters: dose 30 mg/kg, route oral; conditions: rat; outline: as §2
[12] = Maximum plasma concentration was evaluated in rats at an intravenous dose of 3 mg/kg; assay type: ADME, organism-based; parameters: dose 3 mg/kg, route intravenous; conditions: rat
[13] = biological target: T3, Vasopressin V1a receptor (Rattus norvegicus, UniProt P30560); experiment: Evaluated for binding affinity towards vasopressin V1a receptor in rat
T3 sequence (P30560 whole entry): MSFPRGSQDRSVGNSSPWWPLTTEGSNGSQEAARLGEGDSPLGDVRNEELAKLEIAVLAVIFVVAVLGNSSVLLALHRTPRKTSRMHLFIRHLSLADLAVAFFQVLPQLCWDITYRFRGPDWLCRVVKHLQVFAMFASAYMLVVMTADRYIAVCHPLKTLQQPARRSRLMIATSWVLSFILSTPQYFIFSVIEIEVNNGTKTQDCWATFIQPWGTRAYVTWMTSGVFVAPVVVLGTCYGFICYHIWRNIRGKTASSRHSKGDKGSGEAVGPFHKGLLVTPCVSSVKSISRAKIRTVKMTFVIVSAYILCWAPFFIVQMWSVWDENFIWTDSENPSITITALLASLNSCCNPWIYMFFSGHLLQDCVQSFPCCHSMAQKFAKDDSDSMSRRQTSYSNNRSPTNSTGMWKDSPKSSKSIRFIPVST
Outline: (§3)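 Binding IC50 measured in cells transfected with rat V1a or rat V2 receptors.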

[14] = Half-life determined by human liver microsome stability assay at a concentration of 5 uM; assay type: ADME; conditions: liver microsomes
[15] = Half-life was evaluated in rats at an intravenous dose of 3 mg/kg; assay type: ADME, organism-based; parameters: dose 3 mg/kg, route intravenous; conditions: rat, in vivo
[16] = Area under the curve was evaluated at an intravenous dose of 3 mg/kg; assay type: ADME, organism-based; parameters: dose 3 mg/kg, route intravenous; conditions: rat, in vivo
[17] = Area under the curve was evaluated at an oral dose of 30 mg/kg; assay type: ADME, organism-based; parameters: dose 30 mg/kg, route oral; conditions: rat, in vivo
[18] = Time to reach maximum plasma concentration was evaluated at an oral dose of 30 mg/kg; assay type: ADME, organism-based; parameters: dose 30 mg/kg, route oral; conditions: rat; outline: as §2
[19] = biological target: Vasopressin V2 receptor (Rattus norvegicus, UniProt Q00788); experiment: Evaluated for binding affinity towards vasopressin V2 receptor in rat; outline: as §3
Sequence of Vasopressin V2 receptor (Rattus norvegicus, UniProt Q00788) (Q00788 whole entry): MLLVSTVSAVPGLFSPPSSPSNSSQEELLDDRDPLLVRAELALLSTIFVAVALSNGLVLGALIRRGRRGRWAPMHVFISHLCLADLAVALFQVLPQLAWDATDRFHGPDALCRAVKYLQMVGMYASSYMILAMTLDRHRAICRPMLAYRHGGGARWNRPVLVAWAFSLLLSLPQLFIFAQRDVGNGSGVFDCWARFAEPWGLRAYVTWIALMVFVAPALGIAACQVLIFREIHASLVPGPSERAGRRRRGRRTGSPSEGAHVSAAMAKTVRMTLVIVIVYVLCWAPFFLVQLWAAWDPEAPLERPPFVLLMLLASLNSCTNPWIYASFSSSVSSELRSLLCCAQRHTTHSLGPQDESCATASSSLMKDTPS

[20] = biological target: T3, Vasopressin V1a receptor; experiment: Evaluated for binding affinity towards vasopressin receptor V1a in rat; outline: as §3
[21] = biological target: T2, Vasopressin V1a receptor; experiment: Binding affinity measured by inhibition of 3[H] AVP binding to cloned human vasopressin V1a receptor (Compound 7o)
Outline: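 Displacement of [3H]AVP from cloned human V1a receptor; IC50 from inhibition of radioligand binding.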

[22] = biological target: T2, Vasopressin V1a receptor; experiment: Evaluated for intracellular calcium mobilization in HEK- 293 cells transfected to express human vasopressin V1a receptor (Compound 7o); assay type: functional, cell-based, HEK293
Outline: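 Antagonism measured as inhibition of intracellular calcium mobilization in HEK-293 cells transfected with human V1a receptor; IC50 reported.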

T1 sequence (P30518 whole entry): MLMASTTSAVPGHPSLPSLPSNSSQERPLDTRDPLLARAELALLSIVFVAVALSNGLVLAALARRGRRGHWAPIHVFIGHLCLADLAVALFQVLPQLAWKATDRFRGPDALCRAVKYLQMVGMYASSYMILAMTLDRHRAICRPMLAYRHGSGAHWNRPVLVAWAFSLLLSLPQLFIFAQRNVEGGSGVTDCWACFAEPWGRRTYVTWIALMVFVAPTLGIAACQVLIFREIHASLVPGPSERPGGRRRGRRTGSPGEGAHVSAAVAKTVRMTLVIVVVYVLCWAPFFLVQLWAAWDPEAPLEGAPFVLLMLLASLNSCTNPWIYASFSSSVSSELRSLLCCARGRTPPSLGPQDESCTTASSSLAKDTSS

SMILES: O=C(NCCO)C1=CC2(CC1)CCN(C(=O)c1ccc(NC(=O)c3ccccc3-c3ccccc3)cc1)c1ccccc1C2 (stereo not drawn)
- IC50 [1]: 170 nM

SMILES: CN(C)CCNC(=O)C1=CC2(CC1)CCN(C(=O)c1ccc(NC(=O)c3ccccc3F)cc1)c1ccccc1C2 (stereo not drawn)
- IC50 [1]: > 1000 nM
- IC50 [2]: > 1000 nM

SMILES: Cc1ccc(F)cc1C(=O)Nc1ccc(C(=O)N2CCC3(C=C(C(=O)NCCN4CCCC4)CC3)Cc3ccccc32)cc1 (stereo not drawn)
- IC50 [3]: 29 nM
- IC50 [1]: 48 nM
- IC50 [2]: 39 nM
- IC50 [4]: 19 nM

SMILES: CN(C)CCNC(=O)C1=CC2(CC1)CCN(C(=O)c1ccc(NC(=O)c3ccccc3-c3ccccc3)cc1)c1ccccc1C2 (stereo not drawn)
- IC50 [1]: 100 nM

SMILES: CN(C)CCNC(=O)C1=C[C@]2(CC1)CCN(C(=O)c1ccc(NC(=O)c3ccccc3-c3ccccc3)cc1)c1ccccc1C2
- IC50 [3]: 45 nM
- solubility [5]: 40 µg/mL (≈ 65.3 µM)
- logP [6]: 3.63
- solubility [7]: 160 µg/mL (≈ 261 µM)
- half-life [8]: 6.47 h
- bioavailability [9]: 22%
- Vd [10]: 6.84 L/kg
- Cmax [11]: 790 nM
- IC50 [1]: 36 nM
- IC50 [2]: 8 nM
- Cmax [12]: 2660 nM
- IC50 [13]: 33 nM
- IC50 [4]: 2 nM
- half-life at 5 µM [14]: 1.08 h
- half-life [15]: 1.68 h
- AUC [16]: 2.06 µM·h
- AUC [17]: 4.57 µM·h
- Tmax [18]: 4 h

SMILES: O=C(NCCN1CCCC1)C1=CC2(CC1)CCN(C(=O)c1ccc(NC(=O)c3ccccc3F)cc1)c1ccccc1C2 (stereo not drawn)
- IC50 [3]: 155 nM
- IC50 [1]: > 1000 nM
- IC50 [2]: > 1000 nM
- IC50 [4]: 8 nM

SMILES: CN(C)CCNC(=O)C1=C[C@@]2(CC1)CCN(C(=O)c1ccc(NC(=O)c3ccccc3F)cc1)c1ccccc1C2 (single isomer, unassigned)
- IC50 [3]: 78 nM
- solubility [5]: 70 µg/mL (≈ 126 µM)
- logP [6]: 2.45
- IC50 [19]: 444 nM
- solubility [7]: 320 µg/mL (≈ 577 µM)
- half-life [8]: 4.15 h
- bioavailability [9]: 42%
- Vd [10]: 6.67 L/kg
- Cmax [11]: 1100 nM
- IC50 [1]: 646 nM
- IC50 [2]: 341 nM
- Cmax [12]: 1800 nM
- IC50 [20]: 433 nM
- IC50 [4]: 4 nM
- half-life at 5 µM [14]: 0.717 h
- half-life [15]: 4.35 h
- AUC [16]: 1.68 µM·h
- AUC [17]: 7.04 µM·h
- Tmax [18]: 4.67 h

SMILES: Cc1ccc(F)cc1C(=O)Nc1ccc(C(=O)N2CCC3(C=C(C(=O)NCCN(C)C)CC3)Cc3ccccc32)cc1 (stereo not drawn)
- IC50 [3]: 65 nM
- IC50 [1]: 105 nM
- IC50 [2]: 20 nM

SMILES: Cc1ccc(F)cc1C(=O)Nc1ccc(C(=O)N2CCC3(C=C(C(=O)NCCN4CCCCC4)CC3)Cc3ccccc32)cc1 (stereo not drawn)
- IC50 [3]: 48 nM
- IC50 [21]: 16 nM
- IC50 [22]: 71 nM
- IC50 [1]: 48 nM
- IC50 [2]: 39 nM
- IC50 [4]: 10 nM

SMILES: O=C(O)CNC(=O)C1=CC2(CC1)CCN(C(=O)c1ccc(NC(=O)c3ccccc3-c3ccccc3)cc1)c1ccccc1C2 (stereo not drawn)
- IC50 [3]: 78 nM
- IC50 [1]: 350 nM
- IC50 [2]: 18 nM
- IC50 [4]: 24 nM

SMILES: Cc1ccc(F)cc1C(=O)Nc1ccc(C(=O)N2CCC3(C=C(C(=O)NCCCN(C)C)CC3)Cc3ccccc32)cc1 (stereo not drawn)
- IC50 [3]: 4 nM
- IC50 [1]: 31 nM

SMILES: COC(=O)CNC(=O)C1=CC2(CC1)CCN(C(=O)c1ccc(NC(=O)c3cc(F)ccc3C)cc1)c1ccccc1C2 (stereo not drawn)
- IC50 [3]: 135 nM
- IC50 [1]: 440 nM
- IC50 [2]: 10 nM
- IC50 [4]: 7 nM

SMILES: O=C(NCCO)C1=CC2(CC1)CCN(C(=O)c1ccc(NC(=O)c3ccccc3F)cc1)c1ccccc1C2 (stereo not drawn)
- IC50 [1]: > 1000 nM
- IC50 [2]: > 1000 nM

SMILES: O=C(NCCN1CCCCC1)C1=CC2(CC1)CCN(C(=O)c1ccc(NC(=O)c3ccccc3F)cc1)c1ccccc1C2 (stereo not drawn)
- IC50 [1]: > 1000 nM
- IC50 [2]: > 1000 nM

SMILES: CN(C)CCCNC(=O)C1=CC2(CC1)CCN(C(=O)c1ccc(NC(=O)c3ccccc3-c3ccccc3)cc1)c1ccccc1C2 (stereo not drawn)
- IC50 [3]: 29 nM
- IC50 [1]: 20 nM
- IC50 [2]: 16 nM
- IC50 [4]: 5 nM

SMILES: O=C(NCCN1CCOCC1)C1=CC2(CC1)CCN(C(=O)c1ccc(NC(=O)c3ccccc3F)cc1)c1ccccc1C2 (stereo not drawn)
- IC50 [2]: > 1000 nM
- IC50 [4]: 4 nM
